Tn6 DDE FP: DD(E)-Tn6 binding inhibition, primary FP screen. AID 720509. hit rate 0.21% among 370,000. inhibition, % at 8.3 µM. P02675. Fibrin DD(E) TRITC-Tn6 fluorescence polarization displacement;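 active means inhibition above a per-campaign cutoff: mean of compounds within control limits plus 3 SD, cut at about 15% in these data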;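 further: 0% = median of all compound wells on the plate and 100% = blocking peptide control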
Target sequence (P02675 whole entry, looked up): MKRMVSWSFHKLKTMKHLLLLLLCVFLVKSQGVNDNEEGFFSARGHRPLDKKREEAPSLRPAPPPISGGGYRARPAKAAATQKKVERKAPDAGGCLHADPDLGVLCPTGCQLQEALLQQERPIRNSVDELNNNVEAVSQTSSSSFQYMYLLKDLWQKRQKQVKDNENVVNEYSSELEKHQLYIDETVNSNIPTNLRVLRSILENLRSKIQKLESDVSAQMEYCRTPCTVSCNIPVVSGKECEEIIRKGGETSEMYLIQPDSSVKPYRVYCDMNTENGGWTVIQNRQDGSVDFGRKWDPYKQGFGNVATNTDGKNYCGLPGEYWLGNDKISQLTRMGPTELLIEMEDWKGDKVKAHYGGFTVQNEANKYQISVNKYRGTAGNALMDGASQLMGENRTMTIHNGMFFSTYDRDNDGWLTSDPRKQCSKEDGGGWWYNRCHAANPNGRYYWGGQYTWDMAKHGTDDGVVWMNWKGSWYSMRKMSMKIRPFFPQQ
KLK7 zymogen act: activates the human kallikrein-7 zymogen | P49862 | purified proKLK7, EDANS-DABCYL substrate fluorescence; 100% is mature enzyme control, 0% vehicle | activation, % at 7 µM | hit rate 0.9% among 370,000;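 active means activation above the mean of all tested compounds plus 3 SD, computed per campaign excluding outliers beyond control limits, cut at about 13% in these data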
CRFBP-R2 block: antagonists of CRF-binding protein/CRF-R2 receptor complex; HEK293 CRF-R2/CRF-BP, CRF-induced calcium fluorescence; inhibition, % at 11.8 µM; hit rate 0.59% among 350,000; AID 588475;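 active means inhibition of the ligand-induced calcium signal above about 50% at the single tested concentration, limit read from the data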
DDE Tn7 FP inh: disrupts Tn7 cyclic peptide binding to fibrin D-Dimer-E complex. P02675. FP displacement of FITC-Tn7 peptide from fibrin DD(E); 0% = median of compound wells per plate. inhibition, % at 8.3 µM. hit rate 0.13% among 370,000. AID 720508;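 active means inhibition above the mean of compounds falling within the control limits plus 3 SD of them, cut at about 14% in these data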;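 further: 0% = plate median of compound wells and 100% = 10 µM Aha-Tn7 peptide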
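Assay system: Fibrin-DD(E) protein isolated from polymerized human fibrin clots; read-out basis: percent inhibition; medium: Tris/NaCl/CaCl2 buffer, pH 7.8; signal: FP measurement; incubation: 10 min plus 3 h, room temperature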
CendR NRP1 mod: modulators of CendR peptide binding to human neuropilin-1. FAM-RPARPAR peptide binding to NRP-1, fluorescence polarization. inhibition, % at 25 µM. hit rate 0.85% among 360,000. AID 602438;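 active means inhibition or corrected inhibition above about 18%, plus a signal ratio from 0.5 to 1.5, limit read from the data, passing the limit was not always enough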
CRFR2-BP ag: agonists of human CRF-binding protein/CRF-R2 receptor complex; activation, % at 13.2 µM; HEK293 CRF-R2/CRF-BP, calcium dye fluorescence (FLIPR); percent of saturating CRF peptide response; hit rate 0.46% among 350,000;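 active means activation of at least 50%, plus an integration ratio under a set limit after plate pattern correction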;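 further: plate controls were neutral control wells without compound for no effect and CRF at EC100 for full effect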
The depositor's hits bear a star; . = not tested or not shown. In the library only some 2.9% were active in any assay of this set; here they are far more common.

SMILES | Tn6 DDE FP | KLK7 zymogen act | CRFBP-R2 block | DDE Tn7 FP inh | CendR NRP1 mod | CRFR2-BP ag
CC(=O)c1ccc(OCC(=O)Nc2nnc(C3CC3)s2)cc1 | 4 | 0 | 3 | 1 | 29* | -1
C[C@@H]1COc2cc(Br)ccc2S(=O)(=O)N1Cc1cn(CCC2OCCO2)nn1 | -4 | 0 | . | -5 | . | .
CCCCON1C(=O)c2cccc3cccc(c23)C1=O | 8 | 2 | 99* | 5 | -3 | 0
O=C1COc2ccccc2C(c2nnnn2-c2ccc3ccccc3c2)N1C1CC1 (stereo not drawn) | 2 | 0 | . | -5 | . | .
COC(=O)C[C@H]1CC[C@H]2[C@H](COc3ccc(NS(=O)(=O)c4cccc(F)c4)cc3C(=O)N2C)O1 | 5 | 0 | . | -1 | . | .
Cc1ccc(S(=O)(=O)N(C)Cc2ccc(C(=O)N/N=C/c3ccc(OC(F)F)cc3OC(F)F)cc2)cc1 | -5 | -2 | 21 | 1 | 31* | 0
COc1cc(/C=C2\SC(=O)N(c3ccc(Cl)cc3)C2=O)cc([N+](=O)[O-])c1O | -2 | 1 | 21 | -2 | 6 | 0
OC1OC2COC(c3ccccc3)OC2C(O)C1O (stereo not drawn) | -5 | 0 | . | -6 | . | .
Cn1c(NC(=O)c2ccccc2)nc(Cc2ccccc2)c1-c1ccccc1 | -11 | 0 | . | 1 | . | .
COc1ccccc1CNC1CCC12CCC(c1ccccc1)CC2 (stereo not drawn) | -1 | . | . | 5 | . | .
O=c1c2cc3cc(Cl)ccc3nc2ncn1CCc1c[nH]c2ccccc12 | -6 | -1 | . | 2 | . | .
CC(N=C1NS(=O)(=O)c2ccccc21)C(=O)N1CCc2ccccc2C1 (stereo not drawn) | -4 | 0 | 106* | 2 | 9 | 1
CCOC(=O)/C(C#N)=C\c1ccc(N2CCN(C/C=C/c3ccccc3)CC2)cc1 | -2 | -1 | -62 | 9 | -68 | 55*
COC(=O)C(C[N+](=O)[O-])C1=C(O)CC(C)(C)CC1=O (stereo not drawn) | -8 | 1 | . | 4 | . | .
O=C(Oc1cc2oc(=O)cc(-c3ccccc3)c2cc1Cl)C1CCCCC1 | -4 | 37* | 14 | 2 | 5 | 0
COc1ccc2sc(-c3ccc(S(C)(=O)=O)cc3)c(C(=O)NCCc3c[nH]c4ccccc34)c2c1 | -4 | -4 | 63* | -3 | 1 | -1
NC(=O)C1CCN(c2nc(-c3ccc4c(c3)OCCCO4)cs2)CC1 | -2 | . | . | -7 | . | .
CC1CC(C)CN(CCCSc2ccccc2)C1 (stereo not drawn) | -1 | 0 | -6 | -4 | 30* | 13
COC(=O)CCCC1=CC2=C(c3ccccc3)C(=O)C(C)(OC(=O)C3CCCC3)C(=O)C2=CN1CCc1ccccn1 (stereo not drawn) | -3 | 0 | 57* | 4 | 3 | 2
CN(C)c1cc(N/N=C\c2ccccc2)nc(N(C)C)n1 | 4 | 0 | -26 | 2 | 35* | -7
Cc1ccc(S(=O)(=O)N(CC(=O)NC2CCC(C)CC2)c2cc(C)cc(C)c2)cc1 (stereo not drawn) | -1 | -1 | . | -1 | . | .
CCN1Cc2nnn(Cc3ccccc3)c2-c2cc(N3CCCC3)ccc2S1(=O)=O | 1 | -1 | . | -5 | . | .
Cc1ccccc1Cn1nc(C)c(NC(=O)c2cc(-c3cccs3)on2)c1C | . | . | 57* | . | 4 | 2
COc1ccc2c(c1)[n+](=O)c(C(C)=O)c(C)n2[O-] | 3 | 0 | 4 | -10 | -1 | 0
CCOC(=O)Cn1c(=O)n(Cc2ccco2)c(=O)c2ccc(C(=O)NC3CCCC3)cc21 | 2 | -1 | -17 | -5 | 33* | -3
C[C@H](CO)N1C[C@H](C)[C@@H](CN(C)C(=O)Nc2ccc(C(F)(F)F)cc2)Oc2c(NS(=O)(=O)c3ccccc3)cccc2C1=O | -7 | 0 | -4 | 3 | 36* | 1
CCOC(=O)/C=C1\NC(=O)CS1 | -4 | 0 | -5 | -9 | 28* | 4
